Experimental data reported in publication PMC6658111 (Journal of molecular biology, 2018).
Changes are numbered by the printed parent chain. Names and notes keep the numbering of the source. Values joined by “and” are separate entries in the source; they are usually repeats but may differ in a detail not shown here. Equal values may be shown once. Read-outs that look alike come from different tables or passages of the source. Non-standard residues stand in square brackets, D forms with d. No end group written: not given here. pT = C[C@@H](OP(=O)(O)O)[C@H](N)C(=O)O; MBP = not defined here

Legend:
[1] = system: wild type CaMKII kinase domain (residues 1–283); type: binding; conditions: ITC; for −TΔS: 25 °C, pH 7.5, Mg2+-AMPPNP, mean and standard deviation of the mean
[2] = system: CaMKII^K43M,D136N kinase domain; experiment: Isothermal titration calorimetry with K43M/D136N CaMKII kinase domain; type: binding, Drosophila; conditions: ITC, 25 °C, pH 7.5, Mg2+-AMPPNP, mean and standard deviation of the mean, n=3
[3] = system: wild type CaMKII kinase domain; parameters: species or system Drosophila; conditions: LC-HRMS of final ITC mixture, Mg2+-AMPCP
Outline: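 Sample is the end-point mixture of isothermal titration calorimetry at 25 °C. MBP-dEAG channel fragment was titrated into a cell holding the Drosophila CaMKII kinase domain (residues 1–283, E. coli-expressed, wild type or D136N), with one 2 μl injection then 27 × 10 μl. Partners were first co-dialysed against 25 mM HEPES pH 7.5, 150 mM KCl, 0.5 mM TCEP, then with 1 mM MgCl₂ + 250 μM nucleotide. Final composition was 5 mM MgCl₂ and 1 mM nucleotide.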

[4] = system: CaMKII^D136N kinase domain (residues 1–283); type: binding; conditions: ITC, 25 °C, pH 7.5, Mg2+-AMPPNP, mean and standard deviation of the mean, n=4
T787A dEAG channel = experiment: Two-electrode voltage clamp in oocytes, T787A dEAG channel; type: cell-based, Drosophila; conditions: Xenopus laevis oocytes, n=7–10
Sequence of T787A dEAG channel (Q02280 whole entry T787A): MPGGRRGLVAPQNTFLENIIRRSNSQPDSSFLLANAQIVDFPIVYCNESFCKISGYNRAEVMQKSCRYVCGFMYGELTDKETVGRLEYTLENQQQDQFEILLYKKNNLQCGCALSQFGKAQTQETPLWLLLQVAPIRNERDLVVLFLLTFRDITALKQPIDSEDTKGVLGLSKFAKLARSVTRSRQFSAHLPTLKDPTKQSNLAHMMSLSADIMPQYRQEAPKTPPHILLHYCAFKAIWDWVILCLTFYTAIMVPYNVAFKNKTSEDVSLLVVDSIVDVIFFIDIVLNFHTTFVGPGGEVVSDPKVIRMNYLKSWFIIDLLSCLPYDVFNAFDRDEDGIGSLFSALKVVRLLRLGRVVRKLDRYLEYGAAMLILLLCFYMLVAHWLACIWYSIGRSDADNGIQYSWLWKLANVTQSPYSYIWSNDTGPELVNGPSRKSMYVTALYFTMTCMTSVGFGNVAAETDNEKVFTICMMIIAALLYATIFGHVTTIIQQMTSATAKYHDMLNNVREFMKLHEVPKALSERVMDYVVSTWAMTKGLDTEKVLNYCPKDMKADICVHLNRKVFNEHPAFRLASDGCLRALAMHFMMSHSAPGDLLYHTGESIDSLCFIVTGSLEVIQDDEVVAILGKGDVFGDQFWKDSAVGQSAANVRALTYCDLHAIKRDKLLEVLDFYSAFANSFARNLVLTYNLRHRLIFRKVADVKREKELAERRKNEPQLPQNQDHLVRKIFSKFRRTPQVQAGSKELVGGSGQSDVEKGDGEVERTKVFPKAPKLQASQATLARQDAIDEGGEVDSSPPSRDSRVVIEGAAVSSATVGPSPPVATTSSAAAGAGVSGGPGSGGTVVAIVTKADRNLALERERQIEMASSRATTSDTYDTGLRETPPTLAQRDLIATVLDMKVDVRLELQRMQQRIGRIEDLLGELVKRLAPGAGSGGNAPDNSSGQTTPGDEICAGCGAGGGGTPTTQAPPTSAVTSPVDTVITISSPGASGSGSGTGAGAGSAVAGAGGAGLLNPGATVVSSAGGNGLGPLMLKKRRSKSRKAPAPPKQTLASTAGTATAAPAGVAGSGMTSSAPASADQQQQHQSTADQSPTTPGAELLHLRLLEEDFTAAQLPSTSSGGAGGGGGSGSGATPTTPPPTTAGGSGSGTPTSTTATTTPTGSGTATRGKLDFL

wild type dEAG channel = experiment: Two-electrode voltage clamp in oocytes, wild type dEAG channel; type: cell-based, Drosophila; conditions: Xenopus laevis oocytes, co-expression with inactive kinase (K43M/D136N); n=6–8
Outline: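 Xenopus oocytes were defolliculated with 75 µg/ml Liberase for 40–60 min in Ca²⁺-free ND96. Stage V–VI cells were injected with premixed channel and kinase cRNA, then kept 1–5 d at 16 °C in storage solution containing gentamycin. Currents were recorded by standard two-microelectrode voltage clamp under continuous perfusion with 96 mM NaCl, 2 mM KCl, 0.3 mM CaCl₂, 1 mM MgCl₂, 5 mM HEPES, pH 7.4.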

[5] = target: T1, CaMKII kinase domain D136N mutant (residues 1–283) (Drosophila, UniProt Q00168 1-283, D136N); experiment: ITC
T1 sequence (Q00168 1-283 D136N): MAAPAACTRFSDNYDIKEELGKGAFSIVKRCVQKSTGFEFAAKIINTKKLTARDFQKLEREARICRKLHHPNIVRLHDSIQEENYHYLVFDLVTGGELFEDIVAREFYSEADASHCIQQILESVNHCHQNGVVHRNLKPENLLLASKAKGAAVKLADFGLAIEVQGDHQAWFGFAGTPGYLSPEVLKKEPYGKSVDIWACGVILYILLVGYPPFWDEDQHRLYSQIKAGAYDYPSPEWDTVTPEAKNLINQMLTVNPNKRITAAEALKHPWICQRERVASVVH

[6] = target: T1, CaMKII kinase domain D136N mutant …; experiment: ITC; remark: listed apart in the source
[7] = target: CaMKII kinase domain K43M/D136N mutant (Drosophila, UniProt Q00168 1-283, K43M | D136N); experiment: ITC
Sequence of CaMKII kinase domain K43M/D136N mutant (Q00168 1-283 K43M/D136N): as the sequence (Q00168 1-283 D136N) above, with K43M counted along it

[8] = target: T2, wild type CaMKII kinase domain (residues 1–283) (Drosophila, UniProt Q00168 1-283); experiment: ITC
T2 sequence (Q00168 1-283): as the sequence (Q00168 1-283 D136N) above, with N136D counted along it

[9] = target: T2, wild type CaMKII kinase domain …; experiment: ITC; remark: listed apart in the source
[10] = target: T2, wild type CaMKII kinase domain …; experiment: ITC; remark: listed apart in the source
[11] = target: T1, CaMKII kinase domain D136N mutant …; experiment: crystal structure
[12] = dEAGlong, individually fitted, n=4 (WT), n=3 (R784A, D789A)

Molecule: EAGlong^D789A: alanine mutant D789A of MBP-dEAGlong ({MBP}-VFPKAPKLQASQATLARQDTIAEGGEVDSSPPSRDSRVVIEGAAVSSATVGPS; reading uncertain)
- −TΔS [1, 12]: 5.7 ± 2.3 kcal/mol

Molecule: EAGlong^R784A: alanine mutant R784A of MBP-dEAGlong ({MBP}-VFPKAPKLQASQATLAAQDTIDEGGEVDSSPPSRDSRVVIEGAAVSSATVGPS; reading uncertain)
- −TΔS [1, 12]: 4.4 ± 4.7 kcal/mol

Molecule: EAGshort: dEAG residues 768 to 795 with mutations S778N and T781K, fused to maltose-binding protein ({MBP}-VFPKAPKLQANQAKLARQDTIDEGGEVD; reading uncertain; also: N-terminal His6, state not given here)
- −TΔS [2]: 8.7 ± 0.1 kcal/mol
- −TΔS ([1]; dEAGshort, wild type kinase, n=3): 11.4 ± 0.9 kcal/mol
- phosphorylation state of fragment at end of ITC [3]: dephosphorylated during the titration
- −TΔS [4]: 5.3 ± 3.8 kcal/mol

Molecule: dEAGlong^P: phosphorylated dEAGlong channel fragment used in crystal structure (VFPKAPKLQASQATLARQD[pT]IDEGGEVDSSPPSRDSRVVIEGAAVSSATVGPS; also: phosphothreonine at T787)
- affinity relative to typical kinase-substrate (KD ~200 μM) ([1]; fold tighter than expected for a kinase-substrate, typical KD from ref 27): approximately 200 fold

Molecule: inactive Drosophila kinase: full-length Drosophila CaMKII with two point mutations (K43M/D136N) in the active site
- effect of co-expressed kinase on channel activity (T787A dEAG channel): loss of measurable currents
- reduction of channel current (wild type dEAG channel): more than 10 fold

B1: MBP-dEAG_(short)^P (phosphorylated dEAG_(short), phosphorylated at T787) (domain or fragment, Drosophila, UniProt Q02280 768-795, looked up)
chain: {MBP}-VFPKAPKLQANQAKLARQD[pT]IDEGGEVD
modifications: reading uncertain
- Kd [5]: 0.475 nM
- dH [5]: -8.9 kcal/mol
- stoichiometry N [5]: 1.07

B2: MBP-dEAG_(short) (Drosophila EAG residues 768 to 795, S778N and T781K, fused to maltose-binding protein) (domain or fragment, UniProt Q02280 768-795, looked up)
chain: VFPKAPKLQANQAKLARQDTIDEGGEVD
- Kd [6]: 197 nM
- dH [6]: -14.5 kcal/mol
- stoichiometry N [6]: 0.81
- Kd [7]: 173 nM
- dH [7]: -18 kcal/mol
- stoichiometry N [7]: 0.79
- Kd [8]: 94 nM
- dH [8]: -21 kcal/mol
- stoichiometry N [8]: 0.86
- Kd [5]: 216 nM
- dH [5]: -16.3 kcal/mol
- stoichiometry N [5]: 0.83

B3: MBP-dEAG_(long) (wild-type Drosophila EAG CaMKII-binding fragment, residues 768 to 820, fused to maltose-binding protein) (domain or fragment, UniProt Q02280 768-820, looked up)
chain: {MBP}-VFPKAPKLQASQATLARQDTIDEGGEVDSSPPSRDSRVVIEGAAVSSATVGPS
modifications: reading uncertain
- Kd [9]: 1000 nM
- dH [9]: -7.3 kcal/mol
- stoichiometry N [9]: 0.94
- Kd [10]: 674 nM
- dH [10]: -17.3 kcal/mol
- stoichiometry N [10]: 0.96

B4: MBP-dEAG_(long) E793A (domain or fragment, Drosophila, UniProt Q02280 768-820, looked up)
chain: VFPKAPKLQASQATLARQDTIDEGGAVDSSPPSRDSRVVIEGAAVSSATVGPS
- Kd [10]: 1680 nM
- dH [10]: -16.7 kcal/mol
- stoichiometry N [10]: 0.978

B5: MBP-dEAG_(long) D789A (domain or fragment, Drosophila, UniProt Q02280 768-820, looked up)
chain: B4 chain with D22A, A26E
- Kd [10]: 7300 nM
- dH [10]: -12.7 kcal/mol
- stoichiometry N [10]: 1.02

B6: MBP-dEAG_(long) L782A (domain or fragment, Drosophila, UniProt Q02280 768-820, looked up)
chain: B4 chain with L15A, A26E
- Kd [10]: 24600 nM
- dH [10]: -3.75 kcal/mol
- stoichiometry N [10]: 1.28 and 0.645

B7: MBP-dEAG_(long) E790A (domain or fragment, Drosophila, UniProt Q02280 768-820, looked up)
chain: B4 chain with E23A, A26E
- Kd [10]: 2430 nM
- dH [10]: -15.7 kcal/mol
- stoichiometry N [10]: 1.06

B8: MBP-dEAG_(long) R784A (domain or fragment, Drosophila, UniProt Q02280 768-820, looked up)
chain: B4 chain with R17A, A26E
- Kd [10]: 47000 nM
- dH [10]: -10.3 kcal/mol
- stoichiometry N [10]: 0.85

B9: MBP-dEAG_(long) I788A (domain or fragment, Drosophila, UniProt Q02280 768-820, looked up)
chain: B4 chain with I21A, A26E
- Kd [10]: 80300 nM
- dH [10]: -10.5 kcal/mol
- stoichiometry N [10]: 0.667 and 1.09

B10: MBP-dEAG_(long) Q785A (domain or fragment, Drosophila, UniProt Q02280 768-820, looked up)
chain: B4 chain with Q18A, A26E
- Kd [10]: 12600 nM
- dH [10]: -18.5 kcal/mol
- stoichiometry N [10]: 0.747 and 0.664

B11: phosphorylated dEAG_(long) channel fragment (dEAG_(long)^P), MBP removed (domain or fragment, Drosophila, UniProt Q02280 768-820, looked up)
chain: VFPKAPKLQASQATLARQD[pT]IDEGGEVDSSPPSRDSRVVIEGAAVSSATVGPS
modifications: also: phosphothreonine at T787
- binding result [11]: binds
